# Bioassay records as filed in PubChem.
# Sampled rows, rich in hits. Any-hit rate of the full collection: about 2.9%.
# Arrestin-AP2 inh: inhibitors of human beta-arrestin and AP2 interaction; FITC-arrestin peptide / GST-AP2 beads, flow cytometry; AP2 beta2 appendage carries R879A mutation; inhibition, % at 10 µM; hit rate 0.31% among 340,000;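 active = inhibition above a set limit, near 3 SD of compounds lacking own fluorescence, cut at about 54% in these data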;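 also: plate controls were DMSO wells for no effect and 5 µM unlabelled arrestin peptide for full effect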
#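 System: GST-tagged AP2 beta2-adaptin appendage (R879A) on 4 µm glutathione beads / Reagent: FITC-arrestin peptide, 50 nM / Detection: HyperCyt-sampled flow cytometry, FL1 channel, ex 488/em 535 nm / Timing: 12 min plus 1 h, RT / Buffer or medium: PBS plus Tween 20 (0.05%) and BSA (0.1%)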
# ADAM17 inh: inhibits human ADAM17. P78536. recombinant ADAM17, EDANS/DABCYL FRET peptide cleavage. inhibition, % at 6.95 µM. hit rate 0.83% among 370,000;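 active = inhibition above the mean of compounds lying between control limits plus 3 SD, set per campaign, cut at about 8.5% in these data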;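 also: 0% = DMSO-only wells as the low control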
# CaV13 ICDI inh: Disruptors of the CACNA1D IQ motif to Ca2+-dependent inactivation inhibitor domain association, primary screening, Förster resonance energy transfer in intact living …; inhibition, % at 12.3 µM; hit rate 0.098% among 340,000; HEK cells, CFP/YFP FRET ICDI-IQ, plate reader, 10 min; percent FRET-ratio fall versus neutral wells;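 active = mean replicate inhibition of at least 30% and at least 1% of replicates passing that level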;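 also: 0% = median of the neutral control wells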
# CendR NRP1 mod: modulators of CendR peptide binding to human neuropilin-1; FAM-RPARPAR peptide binding to NRP-1, fluorescence polarization; hit rate 0.85% among 360,000; inhibition, % at 25 µM;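 active = inhibition or corrected inhibition above about 18%, plus a signal ratio from 0.5 to 1.5, limit read from the data, passing the limit was not always enough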
# FAS-TE inh: blocks the thioesterase domain of human fatty acid synthase; hit rate 0.67% among 360,000; inhibition, % at 15 µM; P49327; recombinant FAS-TE, OMFH fluorogenic substrate, fluorescence endpoint; AID 602261;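 active = compounds whose normalised, plate-corrected inhibition of enzyme fluorescence in the single-dose primary screen is 50% or more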;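 also: 0% = DMSO with enzyme and 100% = substrate without enzyme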
# ADAM10 inh: inhibits human ADAM10; O14672; recombinant ADAM10, EDANS/DABCYL FRET peptide cleavage, 3 h; inhibition, % at 7 µM; hit rate 0.62% among 370,000;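 active = inhibition above a per-campaign cutoff equal to the mean of compounds falling between control-based bounds plus 3 SD, cut at about 20% in these data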;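 also: 0% = DMSO wells while the 100% control is not disclosed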
# ADAM10 counter: inhibits human ADAM10 in ADAM17 exosite counter-screen; shares compounds with ADAM17 inh; recombinant ADAM10, EDANS/DABCYL FRET peptide cleavage, 3 h; inhibition, % at 6.95 µM; hit rate 47% among 2,900; AID 743256;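 active = mean inhibition over the triplicate runs exceeds the activity threshold set in the earlier primary screen, cut at about 20% in these data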;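 also: 0% = DMSO wells and 100% = marimastat wells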
# ADAM17 confirm: human ADAM17 inhibition, confirmation; recombinant ADAM17, EDANS/DABCYL QFRET peptide cleavage; inhibition, % at 6.95 µM; hit rate 65% among 2,900; shares compounds with ADAM17 inh;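 active = mean inhibition across replicates above the hit cutoff set in the primary screen, cut at about 8.5% in these data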;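 also: 0% = DMSO wells and 100% = marimastat wells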
# An asterisk follows results filed as active; nt = no result given.
SMILES,Arrestin-AP2 inh,ADAM17 inh,CaV13 ICDI inh,CendR NRP1 mod,FAS-TE inh,ADAM10 inh,ADAM10 counter,ADAM17 confirm
CN(C)/C=C/C(=O)c1ccc([N+](=O)[O-])c(CS(=O)(=O)c2ccccc2)c1,-11.2,9.3*,-10.8,-2.0,6.8,16.4,9.2,8.7*
O=C1NC(=O)C(Cc2ccc(Cl)cc2)(c2ccccc2)N1 (centres undefined),-8.0,40.2*,-8.9,0.3,-3.5,7.1,13.2,65.4*
O=C(C[n+]1ccccc1)Nc1nc2ccccc2s1,11.2,9.4*,-4.2,12.8,-11.3,14.9,8.9,14.8*
Cc1cn(CCC(=O)Nc2ccccc2N2CCOCC2)c2ccccc12,1.5,8.9*,-2.1,6.9,11.3,8.9,24.8*,12.0*
C[C@]12CCC(=O)C=C1CC[C@@H]1[C@@H]2[C@@H](O)C[C@@]2(C)[C@H]1CC[C@]2(O)C(=O)COC(=O)CCC(=O)O,1.5,8.8*,-5.3,-7.2,-6.9,3.3,3.6,3.2
C[C@H]1CN([C@@H](C)CO)C(=O)CCCn2cc(nn2)CO[C@@H]1CN(C)C(=O)c1ccncc1,nt,-1.0,-3.8,-3.7,-8.0,-7.7,nt,nt
Cc1ccc(C2(CCNS(=O)(=O)c3ccc(C)cc3)CCOC(C(C)C)C2)cc1 (centres undefined),-6.1,10.5*,-6.9,2.1,26.3,16.9,28.5*,15.9*
COC(=O)C(CC(C)C)NC(=O)c1ccc([N+](=O)[O-])cc1 (centres undefined),-4.6,-3.9,-0.8,6.7,0.5,-5.7,nt,nt
C[C@@H]1CN([C@@H](C)CO)S(=O)(=O)c2ccc(Br)cc2O[C@@H]1CN(C)Cc1ccc2c(c1)OCO2,nt,2.4,-5.3,nt,nt,8.3,nt,nt
COCCn1nnnc1SCC(=O)c1ccc(F)cc1,3.2,-4.9,-4.0,-2.8,-4.3,-7.7,nt,nt
O=C1NC(=O)C(Cc2ccccc2)(c2ccccc2)N1 (centres undefined),8.2,5.8,-9.3,6.7,-7.4,-19.2,nt,nt
Cc1cc(C2(c3ccc(O)c(C)c3)OC(=O)c3ccccc32)ccc1O,2.6,11.0*,-4.3,-6.4,5.3,9.0,17.9,10.7*
COc1ccc(-c2csc3nc(-c4ccc(C)cc4)oc(=O)c23)cc1OC,-1.7,1.2,-0.4,-13.7,7.1,1.4,nt,nt
COc1ccc(CC(=O)N2CCN(c3ccc(F)cc3)CC2)cc1,-2.9,-3.4,-20.0,-22.5,0.1,-7.5,nt,nt
Cc1ccc(Sc2ccc(/C=C3/C(=O)NN(c4ccccc4)C3=O)o2)cc1,-0.1,8.8*,-1.8,-2.4,-5.4,19.7,14.9,7.3
CCC(C)[C@H]1COCCS(=O)(=O)N1Cc1ccccc1F (some centres undefined),0.1,-3.0,-4.5,19.0,-0.5,3.3,nt,nt
COc1cc(CNC(=O)c2cccc(COc3ccc(Cl)cc3)c2)cc(OC)c1,2.0,8.7*,-5.2,-18.6,29.3,16.5,24.4*,11.2*
O=[N+]([O-])c1cc([N+](=O)[O-])c(Oc2cccnc2Br)cc1NN1CCCCC1,5.3,11.3*,-7.8,1.9,19.4,3.3,25.6*,15.4*
O=C(C1CCCN(S(=O)(=O)c2ccc([N+](=O)[O-])cc2)C1)N1CCN(Cc2ccccc2)CC1 (centres undefined),nt,0.8,nt,nt,nt,4.6,nt,nt
CCCC1(CCC)NC(=O)N(CC(=O)Nc2ccc(Cl)c(S(=O)(=O)N3CCOCC3)c2)C1=O,9.0,15.4*,-5.0,5.0,-1.9,16.1,2.8,1.6
CCOCCCNC(=O)C(NC(=O)c1ccccc1O)c1ccc(Cl)cc1 (centres undefined),-9.1,nt,nt,-4.1,1.2,nt,nt,nt
COc1cc2c(cc1OC)C(CNC(=O)C=Cc1cc(OC)c(OC)c(OC)c1)C2 (centres undefined),nt,-18.3,-6.1,4.6,-1.3,-42.1,nt,nt
CCCCn1c(SCC(=O)Nc2cc(C)on2)nnc1-c1ccncc1,9.2,0.5,-7.1,8.7,-3.6,3.9,nt,nt
